Measured values from the RNAGym collection of RNA variant scans (doi:10.1126/science.aae0568).
This sample holds only a part of the variants without activity.

B1: tRNA (parent)
chain: GUUCCGUUGGCGUAAUGGUAACGCGUCUCCCUCCUAAGGAGAAGACUGCGGGUUCGAGUCCCGUACGGAACG

Variants of: B1
Assay: yeast fitness relative to wild type (ratio to wild type); higher = fitter; tRNA-Arg(CCU), competitive growth, 37 C, YPD
How it was run: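 Start and end populations of a pooled competition were compared by 100-nucleotide paired-end sequencing of gene amplicons. The Saccharomyces cerevisiae strains carried tRNA-Arg(CCU) gene variants at the native genomic locus, synthesised with a 3% per-site mutation rate at 69 sites, and competed in YPD at 37°C for 24 hours in six parallel replicates. Darwinian fitness relative to wild type was based on the change in genotype frequencies. Genotypes required ≥ 100 starting reads, and estimates < 0.5 were set to 0.5.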

Variant	yeast fitness
A40G	1.01
A40G A43G C55U	0.565
A40G A45C C60A	≤ 0.5
A40G A70C	0.946
A40G C49U	0.883
A40G C61U A65U	≤ 0.5
A40G C62U A65C C66A	≤ 0.5
A40G G44A A70G	0.567
A40G G44C	0.676
A40G G44C U53C C55A A65U	≤ 0.5
A40G G48C C61G A65U	≤ 0.5
A40G G51C A57U	≤ 0.5
A40G G52C C66G	≤ 0.5
A40G G56C	0.725
A40G G63A G67A	≤ 0.5
A40G G68U	0.857
A40G U54C G68C	≤ 0.5
A40G U64C	0.972
A40U	0.988
A40U A42C C62U G68A	≤ 0.5
A40U A42C G44A G51A A65G	0.542
A40U A42G A57U	0.576
A40U A43C G67U	0.724
A40U A43G A57G	≤ 0.5

Variant	yeast fitness
A40U A45G	0.816
A40U A45U	0.941
A40U A45U C49U	0.63
A40U A45U G48A	0.998
A40U A57U	0.837
A40U A65G	1.01
A40U C46G G68C	≤ 0.5
A40U C49A A57G C62U	≤ 0.5
A40U C49G G56C	≤ 0.5
A40U C55U C61G	0.507
A40U C60A	0.604
A40U C61G G68C	0.571
A40U C61G G68C A70G	≤ 0.5
A40U G44A	0.981
A40U G44A A65U	0.51
A40U G44C U53G	≤ 0.5
A40U G48A C60A U64C A69C	≤ 0.5
A40U G56C	0.651
A40U G58C	0.945
A40U G58U	0.768
A40U G67U	0.797
A40U U47A	0.856
A40U U53A	0.774
A40U U53G	0.638

Variant	yeast fitness
A40U U54A C60G G67C	0.599
A40U U54C C60A	≤ 0.5
A40U U59A	0.678
A40U U59C G68A	0.569
A40U U64C	1.08
G41A A42G A70U	≤ 0.5
G41A A43C C49G A57G	≤ 0.5
G41A A43U G51C	≤ 0.5
G41A A65C	0.67
G41A A65G G67A	0.635
G41A C49A C62U G68C	≤ 0.5
G41A C49U G51C C61U	≤ 0.5
G41A C49U G63A	0.678
G41A C55A	0.661
G41A C55U U59A A70U	≤ 0.5
G41A C60A C61U A69U	≤ 0.5
G41A C60G	0.646
G41A C61U	0.786
G41A C66A	0.687
G41A C66U	0.685
G41A G48C	0.772
G41A G48C G67C	≤ 0.5
G41A G50C	0.676
G41A G52A A69C	0.53

Variant	yeast fitness
G41A G52C C61U C62U	≤ 0.5
G41A G52U U64A G68A	0.622
G41A G58A	1
G41A G67U G68C	0.507
G41A U53G U64A	≤ 0.5
G41C A42G A70G	0.593
G41C A42G G51A	0.538
G41C A42G G51A A69C	≤ 0.5
G41C A42U U64C G68C	≤ 0.5
G41C A43C	0.731
G41C A43U G68U	≤ 0.5
G41C A65C	0.794
G41C A65C A70U	0.641
G41C C46G U59C C60U	≤ 0.5
G41C C46U	1.03
G41C C61G	0.793
G41C C62G	0.597
G41C C66A	0.621
G41C G48A	0.981
G41C G48C A69U	0.558
G41C G52C A65U	≤ 0.5
G41C G56C	0.557
G41C G63C A65U	≤ 0.5
G41C U54A	0.667

Variant	yeast fitness
A42C A43U G67C	≤ 0.5
A42C A45C G48A A65G	0.671
A42C A45C G48A A70G	0.632
A42C A57U C66U	≤ 0.5
A42C C61G A65U	0.539
A42C C62A	0.719
A42C C62U	0.829
A42C G48A G50A C61G	0.553
A42C G48C A70U	0.666
A42C G50A C61G	0.793
A42C G56A	1.01
A42C G58A	0.951
A42C U47C G58C	0.644
A42C U53A G68C	≤ 0.5
A42C U53A U54C U64A	≤ 0.5
A42C U54A	0.567
A42C U54C	0.796
A42C U59A A69U	0.528
A42G A43U C46U C62U	0.551
A42G A45C G48C	≤ 0.5
A42G A57C	0.7
A42G A57U G67C	≤ 0.5
A42G A65C A69C A70G	0.577
A42G A65G	0.735

Variant	yeast fitness
A42G C46A	0.908
A42G C46G	0.886
A42G C46G C49U	0.744
A42G C46U A57C	≤ 0.5
A42G C46U A65C	0.665
A42G C49G C61G	≤ 0.5
A42G C49U	0.801
A42G C55U	0.688
A42G C61G C66U	≤ 0.5
A42G C62A	0.786
A42G C62A C66U	0.614
A42G G44C C60G	0.606
A42G G48A	0.863
A42G G50A	0.842
A42G G51A C60A	≤ 0.5
A42G G56U	0.565
A42G G63A	0.684
A42G G68C	0.798
A42G U47C C62A C66U	≤ 0.5
A42G U47G G50C	0.608
A42G U47G G68U	≤ 0.5
A42G U64A	0.724
A42G U64C	0.904
A42U A43C	0.994

Variant	yeast fitness
A42U A43G G48C U53A A69C	0.589
A42U A43G G48C U53A A70C	0.525
A42U A43G G67A	0.574
A42U A43U C62A A65U A69G	0.567
A42U A45U A69U	0.707
A42U A57U	0.682
A42U A57U C61U	≤ 0.5
A42U A65C	0.81
A42U C46U	0.97
A42U C46U A57U	0.538
A42U C49U	0.975
A42U C55G	0.616
A42U C55U A69C	0.511
A42U C60U A70G	0.703
A42U C61G A65C C66G	0.89
A42U C62A U64G C66G	≤ 0.5
A42U C66G	0.712
A42U G44A	1.01
A42U G44C U54A C66U G67A	≤ 0.5
A42U G52A G67U	0.783
A42U G52C	0.694
A42U G56A G63C	≤ 0.5
A42U G63A A65G	0.572
